Assay: Cytotoxicity against human NCI60 cells by NCI protocol based assay
Assay type: functional
Method in brief: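 NCI-60 human tumour cell line panel run per the NCI protocol, with ethanol used as solvent in place of DMSO. Single-dose screen at 10 μM first, then five-dose assay from 10 nM to 100 μM at log10 intervals. Percent growth was plotted against concentration for each cell line, and GI50, TGI and LC50 were calculated from the dose–response curves.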

Structure (SMILES)	GI50 [µM]	LC50 [µM]	TGI [µM]
CCCC1C(=O)OC2c3cc(C)cc(O)c3C3=C(C(=O)c4c(O[C@H]5C[C@@H](O)[C@@H](O)[C@H](C)O5)cccc4C3=O)N12 (stereo partly drawn)	4.79	19	10
Cc1cc(O)c2c3c(ncc2c1)C(=O)c1c(O[C@H]2C[C@@H](O)[C@@H](O)[C@H](C)O2)cccc1C3=O	2.14	18.2	5.75
Cc1cc(O)c2c(c1)[C@@H]1OC(=O)CN1C1=C2C(=O)c2cccc(O[C@H]3C[C@@H](O)[C@@H](O)[C@H](C)O3)c2C1=O [JADOMYCIN G]	1.68	38.5	9.6
CC(=O)O[C@@H]1[C@@H](OC(C)=O)[C@H](C)O[C@H](n2cc(COC[C@H]3C(=O)OC4c5cc(C)cc(O)c5C5=C(C(=O)c6c(O[C@H]7C[C@@H](O)[C@@H](O)[C@H](C)O7)cccc6C5=O)N43)nn2)[C@@H]1OC(C)=O (stereo partly drawn)	3.1	9.8	6.3
CC(=O)OC[C@@H]1O[C@@H](n2cc(COC[C@H]3C(=O)OC4c5cc(C)cc(O)c5C5=C(C(=O)c6c(O[C@H]7C[C@@H](O)[C@@H](O)[C@H](C)O7)cccc6C5=O)N43)nn2)[C@H](OC(C)=O)[C@H](OC(C)=O)[C@H]1OC(C)=O (stereo partly drawn)	3.7	10.9	6.6
Cc1cc(O)c2c(c1)C1OC(=O)[C@H](COCc3cn(Cc4ccccc4)nn3)N1C1=C2C(=O)c2cccc(O[C@H]3C[C@@H](O)[C@@H](O)[C@H](C)O3)c2C1=O (stereo partly drawn)	6.1	14.9	11.9
CC(=O)O[C@H]1O[C@@H](n2cc(COC[C@H]3C(=O)OC4c5cc(C)cc(O)c5C5=C(C(=O)c6c(O[C@H]7C[C@@H](O)[C@@H](O)[C@H](C)O7)cccc6C5=O)N43)nn2)[C@@H](OC(C)=O)[C@@H](OC(C)=O)[C@@H]1OC(C)=O (stereo partly drawn)	3.5	11.8	7.2
CC(=O)O[C@@H]1[C@@H](OC(C)=O)[C@H](C)O[C@@H](n2cc(COC[C@H]3C(=O)OC4c5cc(C)cc(O)c5C5=C(C(=O)c6c(O[C@H]7C[C@@H](O)[C@@H](O)[C@H](C)O7)cccc6C5=O)N43)nn2)[C@@H]1OC(C)=O (stereo partly drawn)	3.1	11.6	6.8
Cc1cc(O)c2c(c1)[C@@H]1OC(=O)[C@H]([C@H](C)O)N1C1=C2C(=O)c2cccc(O[C@H]3C[C@@H](O)[C@@H](O)[C@H](C)O3)c2C1=O [JADOMYCIN T]	1.35	6.5	3.02
CCCCC1C(=O)OC2c3cc(C)cc(O)c3C3=C(C(=O)c4c(O[C@H]5C[C@@H](O)[C@@H](O)[C@H](C)O5)cccc4C3=O)N12 (stereo partly drawn)	3.89	18	8.7
Cc1cc(O)c2c(c1)[C@@H]1OC(=O)[C@H](CC(C)C)N1C1=C2C(=O)c2cccc(O[C@H]3C[C@@H](O)[C@@H](O)[C@H](C)O3)c2C1=O [JADOMYCIN L]	1.82	9.3	4.1
